Compounds with a hit are over-represented: about 2.1% of the library has one in this group of screens.
Calpain2 inh: blocks pig calpain II enzyme activity | purified calpain II, fluorogenic peptide substrate, 30 min | inhibition, % at 16 µM | actives 0.37% (n = 220,000);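 active = inhibition above about 50%, limit read from the data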
Runt-SMMHC FRET: inhibitors of human RUNX1 Runt domain binding to CBFb-SMMHC; Q01196+Q13951; Cerulean-Runt/Venus-CBFb-SMMHC FRET ratio 530/480, 1 h; inhibition, % at 20 µM; actives 0.74% (n = 220,000);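 active = mean inhibition across duplicate retests at 20 µM reaching about 50%, limit read from the data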;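 note: inhibitors lower the FRET ratio by blocking Runt binding to CBFb-SMMHC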
Target sequence (Q01196 whole entry, looked up, the tested form may be a part): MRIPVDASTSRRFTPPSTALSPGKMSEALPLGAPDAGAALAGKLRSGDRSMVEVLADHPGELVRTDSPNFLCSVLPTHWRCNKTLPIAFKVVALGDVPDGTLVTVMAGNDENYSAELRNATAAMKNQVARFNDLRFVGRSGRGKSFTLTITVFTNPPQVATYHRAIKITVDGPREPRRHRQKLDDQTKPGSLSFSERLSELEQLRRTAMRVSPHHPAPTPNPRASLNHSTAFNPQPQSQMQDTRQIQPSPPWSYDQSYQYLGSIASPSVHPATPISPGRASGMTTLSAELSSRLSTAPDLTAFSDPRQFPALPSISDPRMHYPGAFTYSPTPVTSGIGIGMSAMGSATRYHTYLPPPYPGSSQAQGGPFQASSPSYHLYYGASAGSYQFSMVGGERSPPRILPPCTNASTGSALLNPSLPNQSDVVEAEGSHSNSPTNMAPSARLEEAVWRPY
Target sequence (Q13951 whole entry, looked up, the tested form may be a part): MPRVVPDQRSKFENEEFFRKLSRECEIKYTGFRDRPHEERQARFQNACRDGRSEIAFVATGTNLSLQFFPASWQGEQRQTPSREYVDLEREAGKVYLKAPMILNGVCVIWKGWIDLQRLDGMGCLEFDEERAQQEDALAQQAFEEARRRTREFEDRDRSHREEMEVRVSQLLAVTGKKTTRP
FAS-TE inh: blocks the thioesterase domain of human fatty acid synthase. recombinant FAS-TE, OMFH fluorogenic substrate, fluorescence endpoint. AID 602261. P49327. inhibition, % at 15 µM. actives 0.67% (n = 360,000);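 active = compounds whose normalised, plate-corrected inhibition of enzyme fluorescence in the single-dose primary screen is 50% or more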
Runt-CBFb FRET: Runt domain-CBFb interaction inhibition. Cerulean-Runt/Venus-CBFb FRET ratio 530/480, 1 h. inhibition, % at 20 µM. actives 0.46% (n = 220,000). AID 1496;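 active = inhibition over about 50% at 20 µM in the single-dose screen, limit read from the data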
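System: Cerulean-labeled Runt domain protein | Quantity: 100 nM of each labeled protein | Schedule: 1 h compound exposure, room temperature | Detection: Fluorescence energy transfer, 422 nm excitation, 530/480 nm emission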
RanGTP-Impb inh: disruptors of Ran-importin-beta complex formation – biochemical, FRET, CFP-Ran, YFP-importin-beta, homogeneous, primary screen; cell-free CFP-Ran/YFP-importin-beta FRET ratio; inhibition, % (no concentration beside the values); actives 1.1% (n = 300,000);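 active = more than half of the replicate wells show a fall in the fluorescence ratio signal beyond about 16%, limit read from the data, passing the limit was not always enough; inconclusive = exactly half of the replicate wells pass the set limit; inactive = fewer than half of replicates pass the limit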
Hits are given with their value; . = inactive; ? = inconclusive; / = no result given.

SMILES	Calpain2 inh	Runt-SMMHC FRET	FAS-TE inh	Runt-CBFb FRET	RanGTP-Impb inh
Cc1cccn2c(=O)c3cc(C(=O)NCc4ccco4)c(=N)n(C(C)C)c3nc12	.	59.8	.	.	154.3
CCOC(=O)c1ccc(NC(=O)Nc2ncccc2C)cc1	51	.	.	.	.
Cn1c(/C(C#N)=C/c2ccc(O)cc2)nc2ccccc21	.	.	.	.	28.2
CCC(=O)Nc1c(S(=O)(=O)c2ccccc2)c2nc3ccccc3nc2n1C(C)c1ccccc1 (centres undefined)	.	75.5	.	.	.
Cc1ccccc1C(=O)Nc1ccnn1C1CCN(Cc2ccccn2)CC1	/	/	.	/	.
CC(=O)N=c1c(C#N)cc2c(=O)n3cccc(C)c3nc2n1CCCOC(C)C	.	82	.	115	111
Cn1c(=O)c2c(SCC(=O)N3CCCc4ccccc43)nc(CC(C)(C)C)nc2n(C)c1=O	.	.	.	/	.
Cn1cc(CN2CCC[C@H]2CO)c(-c2cccc(Cl)c2)n1	.	.	.	.	110
Oc1c(C=Nc2cccnc2)sc2ccccc12	.	62.9	.	.	21.6
COC(=O)C1C2CCCCC1C(=O)O2 (centres undefined)	/	/	.	/	/
O=S(=O)(O)c1cccc2c(N=Nc3ccc(O)c4ncccc34)cccc12	/	/	75	/	16
O=S1(=O)CC(N2CCSCC2)CN1Cc1cn(Cc2ccc(F)cc2)nn1 (centres undefined)	/	/	.	/	/
Cc1ccc(-c2nc3cccnc3s2)cc1NS(=O)(=O)c1cccs1	.	.	.	.	.
Cc1cc([N+](=O)[O-])nn1CCCC(=O)Nc1cc(Oc2ccc(F)cc2)cc([N+](=O)[O-])c1	.	.	.	.	.
O=c1ccc2cc3c4c(c2o1)CCCN4CCC3	.	.	.	.	92
O=C(C1CCCCCC1)N1CC[C@@H](N2CCC(O)CC2)[C@H](O)C1	/	/	.	/	27
Fc1cccc(NC(=S)NNc2c3ccccc3nc3ccccc23)c1	.	87	.	88	.
C#CCOCCOCCOCCNc1nc(N2CCN(C(=O)Cn3cc(CCCCN)nn3)CC2)nc(N2CCN(C(=O)Cn3cc(CCCN=C(N)N)nn3)CC2)n1	/	/	.	/	/
CCCc1nc(SCC(=O)N2CCCc3ccccc32)c2c(=O)n(C)c(=O)n(C)c2n1	62.1	.	.	.	.
O=c1cc(-c2ccccc2)[nH]n1-c1nc2ccccc2[nH]1	.	.	.	.	26
N#CC1=C(N)SC(N)=C(C#N)C1c1ccnc2ccccc12	.	.	.	.	23
Cc1ccc(CN2CC(N3CCCCC3)CS2(=O)=O)cc1 (centres undefined)	/	/	.	/	/
CCc1c(C)c(C#N)c2nc3ccccc3n2c1NC	/	/	.	/	.
CCCC1(C(=O)OC)NC(c2ccc(OC)cc2OC)C2C(=O)N(c3cccc(C(C)=O)c3)C(=O)C21 (centres undefined)	/	/	.	/	.
C=CCn1c(SCC(=O)N(CCOC)c2c(N)n(CC(C)C)c(=O)[nH]c2=O)nc2ccccc21	/	/	.	/	?
SMILES	Calpain2 inh	Runt-SMMHC FRET	FAS-TE inh	Runt-CBFb FRET	RanGTP-Impb inh
CSc1nc(-c2ccccc2)nc(N2CCN(C)CC2)c1C(C)=O	.	.	.	.	70.4
COc1ccccc1C1C2=C(CCCC2=O)N(CC(=O)O)C2=C1C(=O)CCC2	/	/	.	/	118
COc1ccccc1Cn1[nH]nnc1=S	.	.	.	.	.
Cc1cc(-c2ccccc2)c2c(n1)sc1c(O)cc(=O)[nH]c12	.	.	/	.	.
CCN1C=C(C(=O)OC)C(c2cccc(OC)c2OC)C(C(=O)OC)=C1	.	86	.	.	126
Cc1ccc(CNC(=O)c2ccc(N3CCC4(CC3)CC(c3cccc(Br)c3)=NO4)c(NC(=O)c3ccco3)c2)cc1	/	/	.	/	.
CCCCNc1cc(Cl)nc(N)n1	.	.	.	.	40
COc1cc(/C=C2/SC(=O)NC2=O)ccc1Oc1ccc([N+](=O)[O-])cc1[N+](=O)[O-]	63	.	.	.	.
COc1ccccc1Nc1cc2cc(Br)ccc2c(=O)[nH]1	/	/	.	/	34.5
O=C(CNC1CCCCC1)Nc1cccc([N+](=O)[O-])c1	/	/	.	/	.
Cc1nc(N2CCN(Cc3ccccc3)CC2)nc2c1C(=O)CC(c1ccco1)C2 (centres undefined)	.	.	.	.	/
Cc1ccc(CSc2ccc(S(=O)(=O)N3CCOCC3)cn2)cc1	/	/	.	/	/
COc1ccccc1OCC(=O)Nc1nc(-c2ccc(S(=O)(=O)N3CCOCC3)cc2)cs1	.	/	.	/	.
Cc1ccccc1CN1CCN(CC(=O)NC(C)c2ccccc2)CC1 (centres undefined)	/	/	.	/	.
O=C1/C(=C/c2ccc(O)c(O)c2)Oc2cc(O)ccc21	.	54.6	.	.	/
CCCN(CCC)c1nc2ccccc2nc1C(C#N)C(=O)OCCOC (centres undefined)	.	.	.	.	36.8
O=C1NC(=S)S/C1=C\c1ccc(SCc2ccccc2)o1	.	.	.	.	/
NC(=O)c1cc2cc(Cl)ccc2oc1=O	.	.	.	.	.
CCCCCCNC(=O)N[C@H](C(=O)NCCC[C@H]1CN2C(=NC[C@H]2C)N1CCC(c1ccccc1)c1ccccc1)C(C)O (some centres undefined)	.	61.8	/	.	/
CCOC(=O)C1=C(C)NC2=C(C(=O)CCC2)C1c1cc(OC)ccc1OC (centres undefined)	.	.	.	.	.
CCCc1cc(NCC2CCCO2)n2c(nc3ccccc32)c1C#N (centres undefined)	.	55	.	.	52
CC(Nc1ncnc2sccc12)c1ccccc1 (centres undefined)	/	/	.	/	27.8
O=C1c2cccc([N+](=O)[O-])c2C(=O)N1C1CCCCC1	/	/	.	/	.
CCCCC(=O)Nc1ccc(Br)cn1	.	.	.	.	.
O=C1CCC/C1=C\c1ccccc1	.	.	.	.	149.3
SMILES	Calpain2 inh	Runt-SMMHC FRET	FAS-TE inh	Runt-CBFb FRET	RanGTP-Impb inh
CCOC(=O)c1cnc(SC2CCc3ccccc3C2=O)nc1N (centres undefined)	59	.	.	.	.
COc1ccc(-c2ccc(-c3noc(-c4ccccc4)n3)c(OC)n2)cc1	.	.	.	.	30
c1ccc(N2N=C(c3cccs3)CC2c2ccco2)cc1 (centres undefined)	.	82	.	.	.
CC(C)CNS(=O)(=O)c1ccc(CCC(=O)Nc2cc(Cl)ccc2Oc2ccccc2)cc1	71.2	.	.	.	.
Cc1cc(-c2ccc(S(=O)(=O)N3CCCCC3)s2)on1	/	/	.	/	.
COc1ccc(Cn2c(O)c(C=Nc3ccc(O)cc3)c3ccccc3c2=O)cc1	.	.	.	.	30
O=C(COC(=O)c1ccccc1[N+](=O)[O-])Nc1cccnc1Cl	/	/	.	/	.
Nc1c(N(CCC2=CCCCC2)C(=O)c2ccccc2F)c(=O)[nH]c(=O)n1Cc1ccccc1	/	/	.	/	/
Cn1c(C(=O)NCC2CCCO2)cc2c(=O)n3ccccc3nc21 (centres undefined)	.	61	.	.	.
Cc1ccc2nc(SCC(=O)N3N=C(c4cccs4)CC3c3ccc(F)cc3)nc(=O)n2c1 (centres undefined)	/	/	.	/	/
CCC(C(=O)OCC(=O)Nc1ccc(SC(F)F)cc1)c1ccccc1 (centres undefined)	51	.	.	.	.
CN(C)/C=C1/Sc2ccccc2C1=O	.	.	.	.	19
CC(C)N1CCC(N2CCN(C3CCCCCC3)CC2CCO)CC1 (centres undefined)	.	.	.	.	.
COc1ccc(/C=C2\Oc3cc(OC(=O)N4CCOCC4)ccc3C2=O)cc1	.	.	.	.	22.1

Bioassay records (PubChem BioAssay)
